Screens as filed in PubChem BioAssay.
TRPC4 inh – inhibitors of mouse TRPC4 channel, primary screen, Fluo4 calcium, HEK293 TRPC4beta/mu-opioid cells | DAMGO-evoked Fluo4 calcium flux; stronger effect = lower value | B-score at 10 µM | Short transient receptor potential channel 4 (Mus musculus), Q9QUQ5 | actives 0.39% (n = 300,000);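 active = B-score over 3 SD under the library average, no early fluorescence shift, positive overall ratio signal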
Target sequence (Q9QUQ5 whole entry, looked up): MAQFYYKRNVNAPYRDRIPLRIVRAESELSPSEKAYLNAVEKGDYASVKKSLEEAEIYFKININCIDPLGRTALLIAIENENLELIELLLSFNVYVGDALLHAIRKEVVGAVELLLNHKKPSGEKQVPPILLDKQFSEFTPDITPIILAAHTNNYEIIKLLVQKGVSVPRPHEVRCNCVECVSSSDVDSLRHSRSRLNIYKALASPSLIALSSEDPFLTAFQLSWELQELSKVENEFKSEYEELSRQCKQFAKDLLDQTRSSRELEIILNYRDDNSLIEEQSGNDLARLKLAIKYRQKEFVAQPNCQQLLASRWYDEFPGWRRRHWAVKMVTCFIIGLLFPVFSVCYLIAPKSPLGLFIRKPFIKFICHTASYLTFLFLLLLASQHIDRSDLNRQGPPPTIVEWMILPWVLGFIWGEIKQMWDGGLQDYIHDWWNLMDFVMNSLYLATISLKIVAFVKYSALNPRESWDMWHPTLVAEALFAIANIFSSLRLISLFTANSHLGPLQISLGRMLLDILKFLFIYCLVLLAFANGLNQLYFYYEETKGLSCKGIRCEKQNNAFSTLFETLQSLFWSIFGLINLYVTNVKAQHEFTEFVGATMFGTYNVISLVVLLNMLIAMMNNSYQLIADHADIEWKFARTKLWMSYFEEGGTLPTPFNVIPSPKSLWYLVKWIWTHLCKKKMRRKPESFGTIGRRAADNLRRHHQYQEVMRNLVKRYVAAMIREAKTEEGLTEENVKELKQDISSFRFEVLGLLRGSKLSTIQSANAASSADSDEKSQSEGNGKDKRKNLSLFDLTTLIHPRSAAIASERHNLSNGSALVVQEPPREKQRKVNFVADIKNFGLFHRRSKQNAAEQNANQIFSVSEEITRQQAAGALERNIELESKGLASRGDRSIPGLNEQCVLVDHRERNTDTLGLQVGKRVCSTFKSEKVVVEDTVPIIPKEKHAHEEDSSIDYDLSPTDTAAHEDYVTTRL
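Assay system: HEK293 cells with stable TRPC4beta plus mu-opioid receptor expression. Dosing: single dose. Measured by: Fluo4 Ca2+ flux fluorescence. Also added: DAMGO in two steps, submaximal then maximal. Read-out: B score from integrated Fluo4 fluorescence ratio.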
TRPC4 potent – positive allosteric modulators of TRPC4, primary screen, cell-based, mouse TRPC4beta, HEK293 mu-opioid, Fluo-4 calcium | Short transient receptor potential channel 4 (Mus musculus), Q9QUQ5 | DAMGO EC20, Fluo-4 Ca2+ flux; stronger effect = higher value | B-score at 10 µM | actives 0.42% (n = 310,000) | AID 2227, 2009;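 active = B-score of calcium response area above 5 SD of library B-scores, with initial fluorescence ratio within 5 SD of library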;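 also: B-score of integrated fluorescence ratio over time as area under calcium response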
TRPC4 act – activators of mouse TRPC4 channel, primary screen, Fluo4 calcium, HEK293 TRPC4beta/mu-opioid cells | Short transient receptor potential channel 4 (Mus musculus), Q9QUQ5 | Fluo4 calcium fluorescence; stronger effect = higher value | B-score at 10 µM | actives 0.49% (n = 310,000) | AID 2237, 2010;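 active = B-score above 5 SD of library B-scores, and initial fluorescence ratio not above library mean plus 5 SD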;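 also: positive B-score marks a calcium rise read as TRPC4 activation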
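Incubation: 45 min room-temperature Fluo4 loading, 110 s read / System: HEK293 cells stably co-expressing mouse TRPC4beta and mu-opioid receptor / Signal: Fluo4 fluorescence, kinetic / Control set: buffer (low) and maximal DAMGO (high) / Measure: integrated baseline-normalised fluorescence ratio, converted to per-well B score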
TRPC6 act – mouse TRPC6 channel activators, primary screen, cell-based, HEK293, membrane potential dye | actives 0.13% (n = 310,000) | HEK293-TRPC6 membrane potential dye fluorescence; stronger effect = higher value | AID 2550, 2010 | Short transient receptor potential channel 6 (Mus musculus), Q61143 | B-score at 10 µM;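 active = B-score of the integrated fluorescence ratio above library mean plus 3 SD, and starting fluorescence ratio within library mean plus 5 SD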;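 also: higher score means more depolarization so channel activation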
TRPC6 inhibitor – mouse TRPC6 channel inhibitors, primary screen, cell-based, HEK293, membrane potential dye; ACh-evoked depolarization; stronger effect = lower value; B-score at 10 µM; actives 1.1% (n = 310,000);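 active = B-score under library mean minus 3 SD, initial fluorescence not abnormally high, positive integrated signal ratio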;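 also: B-score derived from integrated fluorescence ratio over the kinetic read; more negative B-score means stronger inhibition of depolarization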
HEK293 TRPC6 ctr – parental HEK293 membrane potential modulation, confirmation, counter-screen for TRPC6 modulator project, cell-based. membrane potential dye fluorescence. AID 488924, 2010. membrane potential signal change, % at 10 µM. actives 51% (n = 2,400). shares compounds with TRPC6 inhibitor;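 active = membrane potential signal moves up or down beyond 5 SD from buffer-only wells, on both duplicate plates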
HEK293 MPD ctr 2 – parental HEK293 nonspecific activity of TRPC6 modulators, second screen. shares compounds with TRPC6 inhibitor. membrane potential dye fluorescence; after compound, maximal acetylcholine stimulation. inhibition, % at 10 µM. actives 14% (n = 2,400);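 active = membrane potential signal drops by more than 5 SD from the mean control signal, in both duplicate plates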;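 also: plate controls were acetylcholine ECmax control wells for no effect and buffer only wells for full effect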
TRPC4 ctr mod – TRPC4 modulation by TRPC6 hit compounds, confirmation, selectivity assay for TRPC6 modulator project, cell-based, HEK293 TRPC4/mu-opioid, membrane potential dye, mouse; shares compounds with TRPC6 inhibitor; membrane potential fluorescence; percent change from control (negative = decrease, positive = increase), % at 10 µM; actives 69% (n = 2,400);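 active = membrane potential signal moved up or down beyond 5 SD of buffer control wells, in both duplicate plates, actives on both sides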;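 also: plate controls were assay buffer wells for no effect and DAMGO maximal-effect wells for full effect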
TRPC4 ctr inh 2 – second selectivity test of TRPC6 modulators against mouse TRPC4 | actives 55% (n = 2,400) | shares compounds with TRPC6 inhibitor | HEK293 TRPC4/mu-opioid, membrane potential dye fluorescence; stimulated with maximal-effect DAMGO | inhibition, % at 10 µM;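 active = drop in membrane potential signal beyond 5 SD of the control wells in both duplicate plates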;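 also: TRPC4 counter screen for TRPC6 hits run under conditions tuned for TRPC6 not TRPC4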
TRPC6 inh conf – mouse TRPC6 channel inhibitors, confirmation, HEK293 cells, membrane potential dye, duplicate; shares compounds with TRPC6 inhibitor; ACh-evoked depolarization; inhibition, % at 10 µM; actives 43% (n = 3,300); AID 488960, 2010;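 active = fluorescence ratio falls more than 5 SD below the full-stimulation control mean, in both duplicate runs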;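 also: integrated fluorescence ratio of peak minus minimum over baseline after agonist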
TRPC6 act confirm – mouse TRPC6 channel activators, confirmation, HEK293 cells, membrane potential dye, duplicate | activation, % at 10 µM | actives 11% (n = 2,800) | shares compounds with TRPC6 inhibitor | AID 488961, 2010 | HEK293-TRPC6 membrane potential dye fluorescence, FDSS;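 active = ratio signal rise beyond 5 SD above unstimulated control wells' mean, seen in both duplicate runs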;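 also: plate controls were buffer EC0 wells for no effect and acetylcholine ECmax response for full effect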
* hit, by the source's call. Only some compounds are listed: those with a hit (about 2.3% of all), similar ones and a draw of the others.

For CCOc1ccc(/C(O)=C2/C(=O)C(=O)N(CCOCCO)C2c2ccccn2)cc1 (stereo unspecified) the results were TRPC4 inh inactive, TRPC4 potent inactive, TRPC4 act inactive, TRPC6 act inactive and TRPC6 inhibitor inactive.
For CCCn1c2ccccc2c2cnn(CC(=O)N3CCN(C4CCCCC4)CC3)c(=O)c21 the results were TRPC4 inh inactive, TRPC4 potent inactive, TRPC4 act inactive, TRPC6 act 15*, TRPC6 inhibitor inactive, HEK293 TRPC6 ctr 318%*, HEK293 MPD ctr 2 inactive, TRPC4 ctr mod 56%*, TRPC4 ctr inh 2 inactive, TRPC6 inh conf inactive and TRPC6 act confirm 106%*.
CCOC(=O)N1CCC(n2c(SCC(=O)OCc3ccccc3)nc3ccsc3c2=O)CC1 was read as TRPC4 inh inactive, TRPC4 potent inactive, TRPC4 act inactive, TRPC6 act inactive and TRPC6 inhibitor inactive.
CCN1C(=O)/C(=C/C=C2\C=CN(CC)c3ccccc32)SC1=S was read as TRPC4 inh inactive, TRPC4 potent inactive, TRPC4 act inactive, TRPC6 act inactive, TRPC6 inhibitor -6.1*, HEK293 TRPC6 ctr inactive, HEK293 MPD ctr 2 inactive, TRPC4 ctr mod -27%*, TRPC4 ctr inh 2 80%*, TRPC6 inh conf inactive and TRPC6 act confirm inactive.
`Cn1c(/C=N/c2nc3ccccc3[nH]2)nc2ccccc21` gave TRPC4 inh inactive, TRPC4 potent inactive, TRPC4 act inactive, TRPC6 act inactive and TRPC6 inhibitor inactive.
CCN1C(=O)C(=O)N(CC(=O)c2[nH]c(C)c(C(C)=O)c2C)C1=O was read as TRPC4 inh inactive, TRPC4 potent inactive, TRPC4 act inactive, TRPC6 act inactive and TRPC6 inhibitor inactive.
`COC1=C(Nc2ccccc2OC)C(=O)c2ccccc2C1=O` gave TRPC4 inh inactive, TRPC4 potent inactive, TRPC4 act inactive, TRPC6 act inactive, TRPC6 inhibitor -5.8*, HEK293 TRPC6 ctr -91%*, HEK293 MPD ctr 2 inactive, TRPC4 ctr mod -24%*, TRPC4 ctr inh 2 38%*, TRPC6 inh conf inactive and TRPC6 act confirm inactive.
`O=C1C(Cl)=C(N2CCN(Cc3ccccc3)CC2)C(=O)N1Cc1ccccc1` gave TRPC4 inh inactive, TRPC4 potent inactive, TRPC4 act inactive, TRPC6 act inactive and TRPC6 inhibitor inactive.
CCOC(=O)c1ccc(NC(=O)CCC2COc3ccccc3O2)cc1 (stereo unspecified) was read as TRPC4 inh inactive, TRPC4 potent inactive, TRPC4 act inactive, TRPC6 act 20*, TRPC6 inhibitor inactive, HEK293 TRPC6 ctr inactive, HEK293 MPD ctr 2 inactive, TRPC4 ctr mod inactive, TRPC4 ctr inh 2 inactive and TRPC6 act confirm 136%*.
O=C(COc1ccc(/C=N/NC(=O)c2ccncc2)cc1)Nc1ccc([N+](=O)[O-])cc1 was read as TRPC4 inh inactive, TRPC4 potent inactive, TRPC4 act inactive, TRPC6 act inactive and TRPC6 inhibitor inactive.
For Nc1nc(N2CCN(C(=O)c3ccco3)CC2)nc2ccc(Br)cc12 the results were TRPC4 inh inactive, TRPC4 potent inactive, TRPC4 act inactive, TRPC6 act inactive and TRPC6 inhibitor inactive.
CCOc1ccc(S(=O)(=O)N2CCc3cc(OC)c(OC)cc3C2)cc1 was read as TRPC4 inh inactive, TRPC4 potent inactive, TRPC4 act inactive, TRPC6 act 12*, TRPC6 inhibitor inactive, HEK293 TRPC6 ctr inactive, HEK293 MPD ctr 2 inactive, TRPC4 ctr mod 10%*, TRPC4 ctr inh 2 inactive and TRPC6 act confirm 114%*.
Screening CC(=O)N1c2ccc(S(=O)(=O)N3CCCC(C(=O)Nc4ccc(F)cc4)C3)cc2CC1C (stereo unspecified) returned TRPC4 inh inactive, TRPC4 potent inactive, TRPC4 act inactive, TRPC6 act inactive, TRPC6 inhibitor -5.1*, HEK293 TRPC6 ctr inactive, HEK293 MPD ctr 2 inactive, TRPC4 ctr mod inactive, TRPC4 ctr inh 2 inactive, TRPC6 inh conf inactive and TRPC6 act confirm inactive.
For CN1CCC(OC(=O)COc2ccc(Br)cc2)CC1 the results were TRPC4 inh inactive, TRPC4 potent inactive, TRPC4 act inactive, TRPC6 act inactive, TRPC6 inhibitor -5.5*, HEK293 TRPC6 ctr inactive, HEK293 MPD ctr 2 inactive, TRPC4 ctr mod 13%*, TRPC4 ctr inh 2 inactive and TRPC6 inh conf inactive.
For CC#CC(=O)NC1CCCN(C2Cc3ccccc3C2)C1 (stereo unspecified) the results were TRPC4 inh inactive, TRPC4 potent inactive, TRPC4 act inactive, TRPC6 act inactive and TRPC6 inhibitor inactive.
`O=C1c2cccc(Cl)c2C(=O)c2c1cccc2N1CCCC1` gave TRPC4 inh inactive, TRPC4 potent inactive, TRPC4 act inactive, TRPC6 act inactive, TRPC6 inhibitor -8.3*, HEK293 TRPC6 ctr -98%*, HEK293 MPD ctr 2 inactive, TRPC4 ctr mod -26%*, TRPC4 ctr inh 2 76%*, TRPC6 inh conf inactive and TRPC6 act confirm inactive.
Cc1cc(=O)oc2ccc(OC(=O)c3cccc(S(=O)(=O)N4CCOCC4)c3)cc12 was read as TRPC4 inh inactive, TRPC4 potent inactive, TRPC4 act inactive, TRPC6 act inactive and TRPC6 inhibitor inactive.
